Measurements reported in ChEMBL document CHEMBL1142018, “Discovery and SAR of new benzazepines as potent and selective 5-HT(2C) receptor agonists for the treatment of obesity” (Bioorg Med Chem Lett, 2005).

Tests used:
[1] = biological target: T1, 5-hydroxytryptamine receptor 2A (Homo sapiens, UniProt P28223); assay: Effective concentration towards 5-hydroxytryptamine 2A receptors transfected in HEK293 cells was determined by measuring [3H]phosphoinositol release; format: functional, cell-based
Summary of the method: (§1)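 Functional agonism at human 5-HT2A, 5-HT2B or 5-HT2C receptors (the 2C as the INI isoform). Receptors were transiently transfected into HEK-293 cells, and the read-out was [³H]phosphoinositol turnover.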

[2] = biological target: T2, 5-hydroxytryptamine receptor 2B (Homo sapiens, UniProt P41595); assay: Effective concentration towards 5-hydroxytryptamine 2B receptors transfected in HEK293 cells was determined by measuring [3H]phosphoinositol release; format: functional, cell-based; summary of the method: as §1
T2 sequence (P41595 whole entry): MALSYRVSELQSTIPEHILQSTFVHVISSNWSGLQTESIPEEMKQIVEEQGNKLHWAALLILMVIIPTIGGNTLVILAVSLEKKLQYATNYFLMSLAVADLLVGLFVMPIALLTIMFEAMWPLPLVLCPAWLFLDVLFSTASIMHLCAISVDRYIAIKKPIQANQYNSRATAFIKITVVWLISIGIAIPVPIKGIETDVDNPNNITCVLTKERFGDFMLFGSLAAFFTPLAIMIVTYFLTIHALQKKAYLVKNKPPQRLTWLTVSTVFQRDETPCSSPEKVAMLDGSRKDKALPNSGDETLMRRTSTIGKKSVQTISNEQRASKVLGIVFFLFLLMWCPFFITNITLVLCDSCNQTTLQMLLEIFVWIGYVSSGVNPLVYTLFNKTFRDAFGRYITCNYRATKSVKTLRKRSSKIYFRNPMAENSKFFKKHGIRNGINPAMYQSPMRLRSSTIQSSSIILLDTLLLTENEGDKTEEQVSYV

[3] = biological target: T3, 5-hydroxytryptamine receptor 2C (Homo sapiens, UniProt P28335); assay: Effective concentration towards 5-hydroxytryptamine 2C receptors transfected in HEK293 cells was determined by measuring [3H]phosphoinositol release; format: functional, cell-based; summary of the method: as §1
T3 sequence (P28335 whole entry): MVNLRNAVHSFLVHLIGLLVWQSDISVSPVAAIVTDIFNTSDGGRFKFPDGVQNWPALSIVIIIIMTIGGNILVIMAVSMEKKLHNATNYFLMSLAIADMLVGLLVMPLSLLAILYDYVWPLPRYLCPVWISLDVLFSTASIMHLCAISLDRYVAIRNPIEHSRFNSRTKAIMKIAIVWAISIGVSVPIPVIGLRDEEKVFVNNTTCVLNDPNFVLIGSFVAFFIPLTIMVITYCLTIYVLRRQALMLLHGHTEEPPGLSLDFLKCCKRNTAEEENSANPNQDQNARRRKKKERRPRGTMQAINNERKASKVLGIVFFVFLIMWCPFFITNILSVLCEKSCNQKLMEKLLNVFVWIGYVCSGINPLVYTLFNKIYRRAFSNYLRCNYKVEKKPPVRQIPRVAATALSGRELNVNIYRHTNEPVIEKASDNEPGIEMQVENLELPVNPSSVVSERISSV

Rattus norvegicus = assay: Effect on food intake after 6 hr of injection of compound by oral gavage and compared to vehicle control rats (n = 8); decreased food intake by range 10-40 mg/kg; format: functional
[4] = biological target: T2, 5-hydroxytryptamine receptor 2B; assay: Percentage maximum response relative to serotonin towards 5-hydroxytryptamine 2B receptor in HEK293 cells; format: functional, cell-based; summary of the method: as §1
[5] = biological target: T1, 5-hydroxytryptamine receptor 2A; assay: Percentage maximum response relative to serotonin towards 5-hydroxytryptamine 2A receptor in HEK293 cells; format: functional, cell-based; summary of the method: as §1
[6] = biological target: T4, 5-hydroxytryptamine receptor 2C (Homo sapiens) (UniProt P28335); assay: Percentage maximum response relative to serotonin towards 5-hydroxytryptamine 2C receptor in HEK293 cells; format: functional, cell-based; summary of the method: as §1
T4 sequence (whole entry): T3 sequence (P28335 whole entry)

[7] = biological target: T2, 5-hydroxytryptamine receptor 2B; assay: Percentage maximum response relative to serotonin towards 5-hydroxytryptamine 2B receptor at 10 uM concentration in HEK293 cells; format: functional, cell-based
[8] = Rattus norvegicus, po, 6 h, read-out: ED50

T1 sequence (P28223 whole entry, canonical isoform): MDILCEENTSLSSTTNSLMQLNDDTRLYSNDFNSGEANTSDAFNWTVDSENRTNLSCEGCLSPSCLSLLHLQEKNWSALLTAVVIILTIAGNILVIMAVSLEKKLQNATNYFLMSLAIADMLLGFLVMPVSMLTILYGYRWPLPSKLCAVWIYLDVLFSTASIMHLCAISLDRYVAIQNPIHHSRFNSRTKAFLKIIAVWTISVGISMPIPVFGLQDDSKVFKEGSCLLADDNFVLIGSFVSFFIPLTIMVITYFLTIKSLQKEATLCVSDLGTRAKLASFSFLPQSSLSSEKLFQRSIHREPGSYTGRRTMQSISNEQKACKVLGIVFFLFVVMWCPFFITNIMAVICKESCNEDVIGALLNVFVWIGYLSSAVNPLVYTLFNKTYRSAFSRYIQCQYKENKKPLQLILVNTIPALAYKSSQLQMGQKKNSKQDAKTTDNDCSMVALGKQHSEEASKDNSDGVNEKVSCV

COc1ccc2c(c1)CCNCC2C (configuration not stated) was tested, and the EC50 ([1]; read-out: EC50) was > 10 µM, the EC50 ([2]; hek293) was “Not Active” and the EC50 [3] was 2 µM.

CC1CNCCc2cc(Cl)ccc21 (configuration not stated) gave an EC50 ([1]; read-out: EC50) of 0.15 µM, an EC50 ([2]; read-out: EC50) of 0.53 µM and an EC50 [3] of 0.035 µM.

CC1CNCCc2ccc(Cl)c(Cl)c21 (configuration not stated) was tested, and the EC50 ([1]; read-out: EC50) was 0.22 µM, the ED50 (Rattus norvegicus; [8]) was 40 mg/kg and the EC50 ([2]; read-out: EC50) was 1.8 µM. It also gave an EC50 [3] of 0.006 µM.

For COc1cc2c(cc1Br)[C@@H](C)CNCC2, the EC50 ([1]; read-out: EC50) was 0.08 µM, the EC50 ([2]; read-out: EC50) was 0.22 µM and the EC50 [3] was 0.003 µM.

C[C@H]1CNCCc2ccc(Cl)cc21 showed a Maximum response [4] of 100%, a Maximum response [5] of 70% and a Maximum response [6] of 100%.

Work on CC1CNCCc2cc(O)c(Br)cc21 (configuration not stated) yielded an EC50 ([1]; read-out: EC50) of 0.063 µM, an EC50 ([2]; read-out: EC50) of 0.19 µM and an EC50 [3] of 0.003 µM.

With CCC1CNCCc2cc(OC)c(Br)cc21 (configuration not stated) the EC50 ([1]; read-out: EC50) was 0.1 µM, the EC50 ([2]; read-out: EC50) was 0.04 µM and the EC50 [3] was 0.011 µM.

CC1CNCCc2cc(F)c(Cl)cc21 (configuration not stated) was tested, and the EC50 ([1]; read-out: EC50) was 0.072 µM, the ED50 (Rattus norvegicus; [8]) was 40 mg/kg and the EC50 ([2]; read-out: EC50) was 0.36 µM. It also gave an EC50 [3] of 0.007 µM.

For CC1CNCCc2ccc(F)cc21 (configuration not stated), the EC50 ([1]; read-out: EC50) was 1.6 µM, the EC50 ([2]; read-out: EC50) was > 10 µM and the EC50 [3] was 0.41 µM.

In the case of Clc1ccc2c(c1)CCNCC2, the Maximum response [4] is reported as 100%, the EC50 ([1]; read-out: EC50) is reported as 0.09 µM and the EC50 ([2]; read-out: EC50) is reported as 1 µM. For the same molecule, the Maximum response [5] was 100%, the Maximum response [6] was 85% and the EC50 [3] was 0.012 µM.

Work on CCOc1cc2c(cc1Br)C(C)CNCC2 (configuration not stated) yielded an EC50 ([1]; read-out: EC50) of 0.11 µM, an EC50 ([2]; read-out: EC50) of 0.18 µM and an EC50 [3] of 0.028 µM.

C[C@@H]1CNCCc2ccc(Cl)cc21 showed a Maximum response [4] of 100%, a Maximum response [5] of 70% and a Maximum response [6] of 100%.

With C[C@H]1CNCCc2ccc(Cl)c(Cl)c21 the EC50 ([1]; read-out: EC50) was 2.4 µM, the EC50 ([2]; read-out: EC50) was > 10 µM and the Maximum response [5] was 100%. For the same molecule, the Maximum response [6] was 85% and the EC50 [3] was 0.23 µM.

CC1CNCCc2ccc(C(F)(F)F)cc21 (configuration not stated) was tested, and the EC50 ([1]; read-out: EC50) was 0.1 µM, the ED50 (Rattus norvegicus; [8]) was 40 mg/kg and the EC50 ([2]; read-out: EC50) was 0.38 µM. For the same molecule, the EC50 [3] was 0.007 µM.

For CC(C)Oc1cc2c(cc1Br)C(C)CNCC2 (configuration not stated), the EC50 ([1]; read-out: EC50) was 0.097 µM, the EC50 ([2]; read-out: EC50) was 0.23 µM and the EC50 [3] was 0.068 µM.

COc1cc2c(cc1Br)CCNCC2 was tested, and the EC50 ([1]; read-out: EC50) was 0.1 µM, the EC50 ([2]; read-out: EC50) was 0.4 µM and the EC50 [3] was 0.008 µM.

For COc1cc2c(cc1Br)C(C(C)C)CNCC2 (configuration not stated), the EC50 ([1]; hek293) was “Not Active”, the EC50 ([2]; read-out: EC50) was 1 µM and the EC50 [3] was 0.16 µM.

With COc1ccc2c(c1)C(C)CNCC2 (configuration not stated) the EC50 ([1]; read-out: EC50) was 0.94 µM, the EC50 ([2]; read-out: EC50) was 0.78 µM and the EC50 [3] was 0.42 µM.

Molecule CC1CNCCc2ccc(Cl)cc21 (configuration not stated) has an ED50 (Rattus norvegicus; [8]) of 40 mg/kg.

Molecule COc1cc2c(cc1I)C(C)CNCC2 (configuration not stated) has an EC50 ([1]; read-out: EC50) of 0.061 µM, an ED50 (Rattus norvegicus) of 40 mg/kg and an EC50 ([2]; read-out: EC50) of 0.064 µM. For the same molecule, the EC50 [3] was 0.002 µM.

For CC1CNCCc2ccccc21 (configuration not stated), the EC50 ([1]; read-out: EC50) was 1.6 µM, the EC50 ([2]; read-out: EC50) was > 5 µM and the EC50 [3] was 0.34 µM.

With CC1CNCCc2cccc(Cl)c21 (configuration not stated) the EC50 ([1]; read-out: EC50) was > 5 µM, the EC50 ([2]; read-out: EC50) was > 5 µM and the EC50 [3] was 0.93 µM.

In the case of COc1cc2c(cc1Cl)C(C)CNCC2 (configuration not stated), the EC50 ([1]; read-out: EC50) is reported as 0.08 µM, the ED50 (Rattus norvegicus; [8]) is reported as 40 mg/kg and the EC50 ([2]; read-out: EC50) is reported as 0.14 µM. It also gave an EC50 [3] of 0.011 µM.

For CC1CNCCc2cc(Cl)c(Cl)cc21 (configuration not stated), the EC50 ([1]; read-out: EC50) was 0.016 µM, the ED50 (Rattus norvegicus; [8]) was 40 mg/kg and the EC50 ([2]; read-out: EC50) was 0.078 µM. The EC50 [3] was 0.004 µM.

Molecule COc1cc2c(cc1Br)[C@H](C)CNCC2 has an EC50 ([1]; read-out: EC50) of 0.03 µM, an EC50 ([2]; read-out: EC50) of 0.03 µM and an EC50 [3] of 0.005 µM.

For CC1CNCCc2c(Cl)cccc21 (configuration not stated), the EC50 ([1]; read-out: EC50) was > 5 µM, the EC50 ([2]; read-out: EC50) was > 5 µM and the EC50 [3] was 0.86 µM.

For CC1CNCCc2cc(OCc3ccccc3)c(Br)cc21 (configuration not stated), the EC50 ([1]; read-out: EC50) was 0.022 µM, the EC50 ([2]; read-out: EC50) was > 10 µM and the EC50 [3] was 0.056 µM.

In the case of CC1CNCCc2ccc(Cl)c(F)c21 (configuration not stated), the EC50 ([1]; read-out: EC50) is reported as 0.84 µM, the ED50 (Rattus norvegicus; [8]) is reported as 40 mg/kg and the EC50 ([2]; read-out: EC50) is reported as > 10 µM. For the same molecule, the EC50 [3] was 0.022 µM.

COc1cc2c(cc1Br)C(C)CNCC2 (configuration not stated) showed an EC50 ([1]; read-out: EC50) of 0.08 µM, an ED50 (Rattus norvegicus; [8]) of 40 mg/kg and an EC50 ([2]; read-out: EC50) of 0.1 µM. It also gave an EC50 [3] of 0.005 µM.

COc1cc2c(cc1C(F)(F)F)C(C)CNCC2 (configuration not stated) was tested, and the EC50 ([1]; read-out: EC50) was 0.042 µM, the EC50 ([2]; read-out: EC50) was 0.13 µM and the EC50 [3] was 0.004 µM.

CC1CNCCc2ccc(Br)cc21 (configuration not stated) gave an EC50 ([1]; read-out: EC50) of 0.51 µM, an EC50 ([2]; read-out: EC50) of 1.5 µM and an EC50 [3] of 0.012 µM.

With C[C@@H]1CNCCc2ccc(Cl)c(Cl)c21 the EC50 ([1]; read-out: EC50) was 0.135 µM, the Maximum response [7] was 25% and the Maximum response [5] was 35%. It also gave a Maximum response [6] of 90% and an EC50 [3] of 0.003 µM.

CC1CNCCc2c(Cl)cc(Cl)cc21 (configuration not stated) gave an EC50 ([1]; read-out: EC50) of 0.17 µM, an EC50 ([2]; read-out: EC50) of 0.84 µM and an EC50 [3] of 0.02 µM.
